Bioassay records deposited in PubChem by several laboratories.
KCC2 mod: modulates chloride dependent transport by human KCC2; hit rate 2.2% among 190,000; KCC2 cells, thallium flux FluoZin-2 fluorescence; B-score of Tl+ flux slope (higher = more flux/activation; lower = inhibition) at 10 µM; AID 1456; Q9H2X9;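 active means thallium flux slope and its plate-corrected score both differing from the plate sample mean at a set confidence after two filtering rounds, in either direction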;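 further: slope of fluorescence scaled to starting intensity during 10 to 20 s after thallium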
Target sequence (Q9H2X9 whole entry, looked up): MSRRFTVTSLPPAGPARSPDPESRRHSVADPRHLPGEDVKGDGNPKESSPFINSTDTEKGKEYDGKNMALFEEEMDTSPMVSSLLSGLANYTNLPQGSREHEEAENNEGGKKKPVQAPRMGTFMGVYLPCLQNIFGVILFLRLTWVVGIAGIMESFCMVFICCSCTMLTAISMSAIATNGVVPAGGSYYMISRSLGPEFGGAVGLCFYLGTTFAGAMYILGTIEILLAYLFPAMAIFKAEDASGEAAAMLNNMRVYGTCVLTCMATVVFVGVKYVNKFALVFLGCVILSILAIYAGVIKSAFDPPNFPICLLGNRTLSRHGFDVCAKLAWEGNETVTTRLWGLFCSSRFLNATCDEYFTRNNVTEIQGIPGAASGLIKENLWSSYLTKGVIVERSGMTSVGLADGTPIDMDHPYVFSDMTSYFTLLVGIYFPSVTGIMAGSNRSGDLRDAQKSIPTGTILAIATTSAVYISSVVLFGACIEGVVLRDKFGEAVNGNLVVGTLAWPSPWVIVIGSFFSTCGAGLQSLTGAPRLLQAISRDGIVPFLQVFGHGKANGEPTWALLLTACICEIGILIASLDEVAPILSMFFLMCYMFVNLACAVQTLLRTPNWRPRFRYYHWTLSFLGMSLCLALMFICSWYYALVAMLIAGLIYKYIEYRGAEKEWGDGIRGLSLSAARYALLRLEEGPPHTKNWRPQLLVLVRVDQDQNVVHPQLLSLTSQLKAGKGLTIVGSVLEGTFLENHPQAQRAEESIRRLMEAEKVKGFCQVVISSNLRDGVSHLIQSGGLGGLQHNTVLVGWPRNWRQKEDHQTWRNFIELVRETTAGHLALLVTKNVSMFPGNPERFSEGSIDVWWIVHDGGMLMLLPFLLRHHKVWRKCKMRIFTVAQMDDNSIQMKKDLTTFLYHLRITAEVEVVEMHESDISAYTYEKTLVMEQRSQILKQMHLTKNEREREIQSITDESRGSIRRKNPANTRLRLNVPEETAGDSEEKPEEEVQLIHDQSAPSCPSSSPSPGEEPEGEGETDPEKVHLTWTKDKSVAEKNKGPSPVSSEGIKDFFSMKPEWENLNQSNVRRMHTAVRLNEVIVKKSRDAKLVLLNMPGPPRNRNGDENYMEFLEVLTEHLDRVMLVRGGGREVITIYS
ROMK mod: human ROMK K+ channel modulation, primary screen; P48048; Tet-inducible ROMK, thallium flux fluorescence; actives lie on both sides; B-score at 10 µM; hit rate 2% among 130,000;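 active means signal ratio slope over the read window, or its plate-corrected B-score, at least 3 SD from the plate mean, either direction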;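 further: B-score of the F/F0 ratio slope over 7 to 12 s after thallium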
Lmaj promast: inhibitors of Leishmania major promastigote growth | Leishmania major promastigotes, resazurin fluorescence viability | inhibition, % at 10 µM | hit rate 9% among 200,000; in the data active means inhibition above about 50%;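 further: promastigotes grown with compound for 44 hours at 28 °C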
Diaph inh CS: diaphorase inhibition or chemical oxidation counter-screen; AID 1217; inhibition, % at 20 µM; hit rate 0.69% among 190,000; diaphorase resazurin-to-resorufin fluorescence, NADH, 16 min; bacterial (C. kluyveri) enzyme, not human;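 active means primary screen inhibition at 20 µM above a set limit, cut at about 50% in these data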;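 further: plate controls were DMSO with full reaction for no effect and wells lacking NADH for full effect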
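System: Diaphorase enzyme from Clostridium kluyveri | Amount: Enzyme working solution with 0.14 U/mL diaphorase | Benchmarks: No-NADH positive control and DMSO neutral control | Signal: Fluorescence of resorufin formed from resazurin, Ex 544/Em 590 nm | Schedule: 16-min room-temperature incubation before reading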
WT yeast gro inh: growth inhibition of WT yeast, mitochondrial fusion screen; mitochondrial fusion phenotypic screen, WT strain; inhibition, % at 10 µM; hit rate 2.1% among 190,000; in the data active means inhibition above about 58%; tested in S. cerevisiae
Diaphorase act: activates diaphorase or chemically reduces, flagging diaphorase assay artifacts; Diaphorase/resazurin coupled assay, resorufin fluorescence, 16 min; hits give high values; 1 = vehicle wells, 0 = NADH-free wells; activation factor at 20 µM; hit rate 0.005% among 190,000; AID 1229;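 active means diaphorase activity raised at least twofold by the compound at 20 µM; inactive means activation factor below 2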
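test system = bacterial diaphorase enzyme (C. kluyveri) | quantity = enzyme 0.07 U/mL final | reagent = NADH substrate 0.114 mM plus resazurin dye 0.1 mM, final | incubation = 16 min enzyme reaction, ambient temperature | buffer or medium = HEPES pH 7.4 buffer with MgCl2 and Tween 20 | signal = fluorescence of resorufin, 544 nm excitation, 590 nm emission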
KCC2 sec1: KCC2 (human) modulation, secondary assay; shares compounds with KCC2 mod; HEK293-KCC2, thallium flux, FluoZin2 fluorescence; hits give high values; normalised thallium flux (F/F0 slope) at 10 µM; hit rate 15% among 3,700; AID 1713;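 active means thallium flux slope above the same plate's solvent-only control mean plus 3 SD; inconclusive means the two replicate wells disagree; inactive means no significant difference from solvent-only control wells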
KCC2 bumet counter: thallium flux persisting under bumetanide in KCC2 cells, counter-screen secondary assay. shares compounds with KCC2 mod. hit rate 49% among 3,700. normalized thallium flux at 10 µM. HEK293-KCC2 + bumetanide/ouabain, thallium flux FluoZin2; hits give high values;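 active means thallium entry rate above the same plate's blocked-transporter control wells by more than 3 SD; inconclusive means the two repeat wells disagree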;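 further: raw slope of fluorescence over initial fluorescence between 10 and 20 s after thallium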
KCC2 sec2: confirmation of human KCC2 transport modulators; HEK293-KCC2, thallium flux FluoZin2 fluorescence; actives lie on both sides; F/F0 rise rate, 10–20 s post-thallium; AID 1715; hit rate 23% among 3,700; normalized thallium flux at 10 µM; shares compounds with KCC2 mod;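 active means thallium flux slope more than 3 SD above or below the plate's solvent-only control mean, mostly below; inconclusive means the two repeat wells disagreed; inactive means no significant shift from solvent-only controls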;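 further: raw slope with 0.1% DMSO as baseline and bumetanide as block control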
HEK counter1: acts in parental HEK cells, KCC2 counter-screen; shares compounds with KCC2 mod; HEK293 parental cells, thallium flux FluoZin2, ouabain; baseline-ratio fluorescence slope, 10–20 s after thallium; thallium flux rate (normalised fluorescence) at 10 µM; hit rate 46% among 3,700; AID 1716;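 active means thallium flux rate significantly above the same plate's solvent-only control wells, beyond their mean plus 3 SD; inconclusive means the two replicate wells gave conflicting results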
KCC2 retest ouab: modulates human KCC2 on retest with ouabain | shares compounds with KCC2 mod | HEK293-KCC2, thallium flux FluoZin2 fluorescence; bidirectional: low = inhibitor, high = activator | raw Tl+ flux slope (below DMSO = inhibition, above = activation) at 10 µM | hit rate 48% among 3,700;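 active means thallium flux slope beyond 3 SD from same-plate DMSO control mean in most replicates, usually higher, sometimes lower; inconclusive means repeat tests gave conflicting results; inactive means no significant difference from controls in most replicates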;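 further: slope of initial-normalized fluorescence between seconds 10 and 20 after thallium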
HEK293 Tl flux2: acts in parental HEK cells, second KCC2 counter-screen. hit rate 33% among 3,700. AID 1718. HEK293 parental, thallium flux FluoZin-2 fluorescence slope. shares compounds with KCC2 mod. thallium flux slope at 10 µM;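 active means thallium flux slope above the same plate's solvent-control mean plus 3 SD in both duplicate wells; inconclusive means duplicate wells that disagreed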;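 further: run without ouabain in cells lacking the KCC2 cotransporter; slope of fluorescence scaled to its starting value between 10 and 20 s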
Starred values were filed as active, the others as inactive; ? = inconclusive; nt = not tested or not shown. Hits are enriched below; roughly 12% of the tested compounds scored in any of these assays.

SMILES | KCC2 mod | ROMK mod | Lmaj promast | Diaph inh CS | WT yeast gro inh | Diaphorase act | KCC2 sec1 | KCC2 bumet counter | KCC2 sec2 | HEK counter1 | KCC2 retest ouab | HEK293 Tl flux2
O=C(NCc1ccncc1)c1cc(C(=O)C2CC2)c[nH]1 | 0.75 | 0.0096 | -4 | 8 | 6 | 0.9 | nt | nt | nt | nt | nt | nt
Cc1ccc(S(=O)(=O)C/N=C(/NC(=S)N(c2ccccc2)c2ccccc2)c2ccccc2)cc1 | 0.0043 | -0.59 | 4 | 5 | 1 | 1 | nt | nt | nt | nt | nt | nt
CCOC(=O)c1cnn(-c2nc(OC)cc(OC)n2)c1C(F)(F)F | -11* | nt | -9 | 6 | 19 | 0.9 | 0.0069 | 0.0043 | 0.03 | 0.0073 | 0.019 | 0.01
CCOC(=O)c1sc2nc(Cc3ccc(Cl)cc3)[nH]c(=S)c2c1C | 79* | 0.72 | 18 | 5 | 6 | 1 | 0.025* | 0.12* | 0.038* | 0.052* | 0.076* | 0.026*
Cc1nc2ccc3nc(NC(=O)C4COc5ccccc5O4)sc3c2s1 (centres undefined) | 5.7* | nt | 11 | 15 | 22 | 0.8 | 0.0066 | 0.013* | 0.031 | 0.011* | ? | 0.014*
Cc1cc(C)cc(N(CC(=O)NCCSc2ccccn2)S(=O)(=O)c2ccccc2)c1 | -0.99 | nt | 9 | 14 | 6 | 0.9 | nt | nt | nt | nt | nt | nt
Cc1sc2nc(SCc3nnc(-c4cccs4)o3)n(C3CCCC3)c(=O)c2c1C | 10* | 0.27 | 5 | 8 | 7 | 0.9 | 0.017* | 0.046* | 0.034 | 0.019* | 0.031 | 0.014*
O=C(c1cc(-c2ccccc2)nc2ccccc12)N1N=C(C(F)F)CC1(O)C(F)F (centres undefined) | -0.81 | 0.016 | 21 | 25 | 5 | 0.7 | nt | nt | nt | nt | nt | nt
Cc1onc(-c2ccccc2)c1C(=O)NNC(=S)NC(=O)c1ccc2c(c1)OCO2 | 16* | nt | nt | nt | nt | nt | 0.014* | 0.034* | 0.036 | ? | 0.03* | ?
O=c1[nH]c(-c2ccccn2)nc2sc(-c3ccccc3)cc12 | 4.4* | -0.03 | 100* | 30 | 76* | 0.7 | 0.0097 | 0.018* | 0.032 | 0.033* | ? | 0.015*
Clc1ccc(OCc2cn3ccccc3n2)c2ncccc12 | -3.7* | 0.11 | 0 | 2 | 4 | 1 | 0.0062 | 0.0063 | 0.03 | 0.0066 | 0.017 | 0.0095
Cc1cccc(N=Nc2c(C)[nH]n(C(N)=S)c2=O)c1C | 5.8* | -0.12 | 9 | 27 | 72* | 0.7 | 0.0065 | 0.0093* | 0.03 | 0.0098* | 0.02 | ?
COc1cc(/C=C/C2=NC(=O)C(C)(C)O2)ccc1O | 0.73 | nt | 14 | 16 | -1 | 0.8 | nt | nt | nt | nt | nt | nt
CC(C)(C)NCCOCCOc1ccccc1-c1ccccc1 | 0.12 | nt | 35 | 14 | -7 | 0.9 | nt | nt | nt | nt | nt | nt
COc1cc(/C=N/Nc2nc(Nc3ccccc3)nc(N3CCCCC3)n2)ccc1OCC(=O)O | 0.5 | 0.52 | -11 | -5 | 1 | 1 | nt | nt | nt | nt | nt | nt
Cc1nc2nc(-c3ccc(Cl)cc3)cn2nc1C | nt | -0.26 | -6 | 18 | -5 | 0.8 | 0.0086 | 0.0057 | 0.031 | 0.0087 | 0.019 | 0.012
